Our source for the IC50, CC50 and inhibition values is ChEMBL document CHEMBL4387722.

One data set deals with HSP60/HSP10 (Homo sapiens, UniProt P10809). The experiment in a line: Inhibition of human HSP60 expressed in Escherichia coli Rosetta 2(DE3)/human HSP10 expressed in Escherichia coli Rosetta 2(DE3) pLysS cells assessed as reduction in HSP60/HSP10-mediated denatured pig heart mitochondrial MDH refolding by measuring MDH enzyme activity using sodium mesoxalate as substrate after 40 to 60 mins by spectrometric analysis.

Data set [1] in a line: Inhibition of refolded rhodanese (unknown origin) preincubated with Escherichia coli GroEL/GroES for 60 mins by measuring rhodanese enzyme activity followed by compound addition by Fe(SCN)3 dye based spectrometric analysis. Further details: species or system Homo sapiens.
The target of data set [2] is T1, E. coli GroEL/ES (Escherichia coli, UniProt P0A6F5). The experiment in a line: Inhibition of Escherichia coli GroEL expressed in Escherichia coli DH5alpha/Escherichia coli GroES expressed in Escherichia coli BL21 (DE3) assessed as reduction in GroEL/GroES-mediated denatured rhodanese refolding by measuring rhodanese enzyme activity after 45 mins by Fe(SCN)3 dye based spectrometric analysis.

The target of data set [3] is T2, Tyrosine-protein phosphatase non-receptor type 5 (Homo sapiens, UniProt P54829).
T2 sequence (P54829 whole entry): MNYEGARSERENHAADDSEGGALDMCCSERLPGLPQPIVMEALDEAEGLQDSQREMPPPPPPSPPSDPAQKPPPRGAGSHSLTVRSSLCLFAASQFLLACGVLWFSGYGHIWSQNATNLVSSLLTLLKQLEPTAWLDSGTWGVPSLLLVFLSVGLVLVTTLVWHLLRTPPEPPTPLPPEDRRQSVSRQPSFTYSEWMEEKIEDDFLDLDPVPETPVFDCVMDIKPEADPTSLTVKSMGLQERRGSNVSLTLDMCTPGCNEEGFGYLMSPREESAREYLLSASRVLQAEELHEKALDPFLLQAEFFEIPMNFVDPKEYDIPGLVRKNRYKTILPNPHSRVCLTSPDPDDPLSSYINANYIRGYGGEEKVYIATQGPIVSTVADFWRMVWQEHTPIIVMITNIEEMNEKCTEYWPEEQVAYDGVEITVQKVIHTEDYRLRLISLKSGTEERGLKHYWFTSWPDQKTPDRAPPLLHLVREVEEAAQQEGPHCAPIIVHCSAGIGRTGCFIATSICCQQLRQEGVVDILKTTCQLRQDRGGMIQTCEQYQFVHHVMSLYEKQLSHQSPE
The experiment in a line: Inhibition of human PTPN5 expressed in Escherichia coli Rosetta 2 (DE3) using pNPP as substrate after 45 mins by spectrophotometric method.

For data set [4], the target named is T3, Tyrosine-protein phosphatase non-receptor type 1 (Homo sapiens, UniProt P18031).
T3 sequence (P18031 whole entry): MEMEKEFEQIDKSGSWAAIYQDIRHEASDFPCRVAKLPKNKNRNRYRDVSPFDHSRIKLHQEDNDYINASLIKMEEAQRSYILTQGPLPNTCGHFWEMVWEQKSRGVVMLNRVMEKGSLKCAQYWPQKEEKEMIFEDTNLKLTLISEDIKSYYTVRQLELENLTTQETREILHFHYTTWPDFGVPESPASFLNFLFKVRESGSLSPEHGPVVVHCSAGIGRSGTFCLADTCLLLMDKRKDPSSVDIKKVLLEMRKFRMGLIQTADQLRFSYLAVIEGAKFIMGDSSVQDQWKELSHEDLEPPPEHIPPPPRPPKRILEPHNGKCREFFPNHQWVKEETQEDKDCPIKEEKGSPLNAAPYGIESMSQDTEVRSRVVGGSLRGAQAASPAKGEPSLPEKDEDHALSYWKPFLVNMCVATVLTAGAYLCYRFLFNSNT
The experiment in a line: Inhibition of human PTPN1 expressed in Escherichia coli Rosetta 2 (DE3) using pNPP as substrate after 45 mins by spectrophotometric method.

The nature of data set [5]: Cytotoxicity against human THLE3 cells assessed as reduction in cell viability after 48 hrs by Alamar blue assay. In kind it is cell-based. Put shortly: (§1)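 Alamar Blue viability read-out. Human liver (THLE-3) and kidney (HEK 293) cells incubated with compound for 48 h. Tested in dose-response to derive CC50.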
The target of data set [6] is T1, E. coli GroEL/ES. The experiment in a line: Inhibition of Escherichia coli GroEL expressed in Escherichia coliDH5alpha/Escherichia coli GroES expressed in Escherichia coli BL21 (DE3) assessed as reduction in GroEL/GroES-mediated denatured pig heart mitochondrial MDH refolding by measuring MDH enzyme activity using sodium mesoxalate as substrate after 20 to 40 mins by spectrometric analysis.

The subject of data set [7] is Mycobacterium tuberculosis. The experiment in a line: Antitubercular activity against Mycobacterium tuberculosis H37Rv after 5 days at 200 uM relative to control. It counts as functional. As to conditions: 120 h. Put shortly:
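M. tuberculosis grown in liquid culture with compound at a fixed 200 μM for 5 days. Growth inhibition expressed as percent of control.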

Data set [8] addresses T4, Malate dehydrogenase, mitochondrial (Sus scrofa, UniProt P00346).
T4 sequence (P00346 whole entry): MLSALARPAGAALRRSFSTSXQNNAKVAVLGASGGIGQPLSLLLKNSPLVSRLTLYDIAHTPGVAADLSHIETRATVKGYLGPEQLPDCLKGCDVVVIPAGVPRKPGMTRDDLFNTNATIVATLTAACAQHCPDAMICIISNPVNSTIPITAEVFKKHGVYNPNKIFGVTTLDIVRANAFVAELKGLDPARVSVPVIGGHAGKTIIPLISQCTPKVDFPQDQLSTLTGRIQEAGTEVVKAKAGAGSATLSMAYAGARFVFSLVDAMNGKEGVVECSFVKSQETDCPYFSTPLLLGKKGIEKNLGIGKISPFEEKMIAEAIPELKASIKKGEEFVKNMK
Nature of the data set: Inhibition of refolded pig heart mitochondrial MDH preincubated with Escherichia coli GroEL/GroES for 45 mins using sodium mesoxalate as substrate followed by compound addition and measured after 20 to 30 mins by spectrometric analysis.

For data set [9], the target named is T5, Phosphotyrosine protein phosphatase (Mycobacterium tuberculosis, UniProt A0A045ISB3).
T5 sequence (A0A045ISB3 whole entry): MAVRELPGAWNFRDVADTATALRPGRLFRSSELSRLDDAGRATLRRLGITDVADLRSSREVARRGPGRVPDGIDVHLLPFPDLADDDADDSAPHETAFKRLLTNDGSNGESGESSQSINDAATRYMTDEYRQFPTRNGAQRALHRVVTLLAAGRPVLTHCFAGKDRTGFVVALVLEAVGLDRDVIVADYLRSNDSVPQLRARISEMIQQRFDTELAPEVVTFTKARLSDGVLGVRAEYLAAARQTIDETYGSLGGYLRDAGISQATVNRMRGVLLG
The experiment in a line: Inhibition of Mycobacterium tuberculosis His-tagged PtpB expressed in Escherichia coli Rosetta 2 (DE3) using pNPP as substrate after 30 mins by spectrophotometric method.

Data set [10] has as its target T6, Tyrosine-protein phosphatase non-receptor type 2 (Homo sapiens, UniProt P17706).
T6 sequence (P17706 whole entry): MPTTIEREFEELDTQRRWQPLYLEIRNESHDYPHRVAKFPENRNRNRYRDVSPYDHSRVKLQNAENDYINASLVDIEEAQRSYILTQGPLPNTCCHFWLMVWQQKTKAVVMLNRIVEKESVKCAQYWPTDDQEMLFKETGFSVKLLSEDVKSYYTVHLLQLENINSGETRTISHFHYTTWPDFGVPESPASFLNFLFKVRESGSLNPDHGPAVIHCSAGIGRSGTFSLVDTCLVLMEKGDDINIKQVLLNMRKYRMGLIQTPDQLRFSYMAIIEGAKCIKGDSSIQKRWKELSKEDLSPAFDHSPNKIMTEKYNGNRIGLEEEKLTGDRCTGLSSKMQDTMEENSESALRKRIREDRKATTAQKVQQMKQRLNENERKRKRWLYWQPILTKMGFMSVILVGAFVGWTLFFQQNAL
Nature of the data set: Inhibition of human PTPN2 expressed in Escherichia coli Rosetta 2 (DE3) using pNPP as substrate after 45 mins by spectrophotometric method.

A short description of data set [11]: Cytotoxicity against human HEK293 cells assessed as reduction in cell viability after 48 hrs by Alamar blue assay. It counts as cell-based. Put shortly:
as §1
Background: Alamar Blue is a resazurin reagent that responds to reducing activity.

Chain of HSP60/HSP10 (P10809 whole entry): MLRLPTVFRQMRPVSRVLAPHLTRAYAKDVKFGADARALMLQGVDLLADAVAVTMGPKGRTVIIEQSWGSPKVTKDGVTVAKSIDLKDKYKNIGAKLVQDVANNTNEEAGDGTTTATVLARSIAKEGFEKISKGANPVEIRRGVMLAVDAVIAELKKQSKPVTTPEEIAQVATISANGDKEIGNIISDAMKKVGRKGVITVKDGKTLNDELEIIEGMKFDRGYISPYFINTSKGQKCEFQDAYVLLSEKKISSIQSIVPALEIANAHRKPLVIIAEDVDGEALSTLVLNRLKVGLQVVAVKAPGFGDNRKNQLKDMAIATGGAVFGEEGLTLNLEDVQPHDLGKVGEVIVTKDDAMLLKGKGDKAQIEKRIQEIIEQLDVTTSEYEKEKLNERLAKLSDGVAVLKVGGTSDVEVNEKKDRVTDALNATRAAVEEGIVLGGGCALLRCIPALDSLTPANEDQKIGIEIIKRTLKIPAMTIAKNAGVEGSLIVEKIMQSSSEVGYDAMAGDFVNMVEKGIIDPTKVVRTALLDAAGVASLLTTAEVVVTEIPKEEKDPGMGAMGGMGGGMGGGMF
Chain of HSP60/HSP10 (P61604 whole entry, further chain): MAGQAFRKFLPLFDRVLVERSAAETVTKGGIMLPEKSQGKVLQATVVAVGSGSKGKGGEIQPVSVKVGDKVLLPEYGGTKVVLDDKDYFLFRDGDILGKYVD
T1 sequence (P0A6F5 whole entry, looked up): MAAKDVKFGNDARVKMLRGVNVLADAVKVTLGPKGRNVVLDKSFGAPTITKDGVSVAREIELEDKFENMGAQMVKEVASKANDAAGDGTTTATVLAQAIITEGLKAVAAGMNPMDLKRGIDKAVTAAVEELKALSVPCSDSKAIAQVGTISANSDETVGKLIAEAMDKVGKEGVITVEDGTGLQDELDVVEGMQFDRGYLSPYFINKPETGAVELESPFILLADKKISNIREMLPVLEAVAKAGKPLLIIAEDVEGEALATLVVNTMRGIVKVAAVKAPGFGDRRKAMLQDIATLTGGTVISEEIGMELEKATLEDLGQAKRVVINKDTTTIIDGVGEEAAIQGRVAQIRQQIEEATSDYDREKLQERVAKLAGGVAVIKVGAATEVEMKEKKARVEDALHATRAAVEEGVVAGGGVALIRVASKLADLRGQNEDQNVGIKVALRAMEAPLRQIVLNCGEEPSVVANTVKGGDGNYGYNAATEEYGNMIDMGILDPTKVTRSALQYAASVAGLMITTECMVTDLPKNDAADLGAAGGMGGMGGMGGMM

As usually defined, the IC50 is the midpoint of a concentration-inhibition curve. Usually CC50 stands for the concentration giving 50% cytotoxicity. Usually inhibition stands for the drop in the measured response relative to a control, in per cent. Read a high inhibition as a response far below the control. Consider `O=S(=O)(Nc1ccc2oc(-c3ccccc3)nc2c1)c1ccccc1C(F)(F)F`, for which the IC50 at HSP60/HSP10 is above 100 µM; in [1], above 100 µM; on E. coli GroEL/ES [2], 162 µM; in data set [3], 37 µM; in data set [4], 44 µM; on E. coli GroEL/ES [6], 92 µM. The values for the IC50 in data set [8], in data set [9] and in data set [10] were above 63 µM, 58 µM and 55 µM, respectively. In addition, the results for the CC50 at 48 h in data set [5] and in data set [11] were 59 µM and 80 µM, respectively. Moreover, testing at 200 µM in data set [7] gave an inhibition of 45%.

As for `O=S(=O)(Nc1ccc2oc(-c3ccccc3)nc2c1)c1ccccc1F`, the IC50 on HSP60/HSP10 is above 100 µM; in [1], above 100 µM; on E. coli GroEL/ES [2], 171 µM; in data set [3], 44 µM; in [4] it was 59 µM; at E. coli GroEL/ES [6], above 100 µM. Moreover, the IC50 in data set [8] was above 63 µM; in data set [9], 80 µM; in data set [10], 69 µM. For the same compound, the figures for the CC50 at 48 h in [5] and in data set [11] were 53 µM and 72 µM, respectively. In data set [7], this compound returned an inhibition at 200 µM of 12%.

For the compound `O=S(=O)(Nc1ccc(-c2nc3ccccc3o2)cc1)c1ccc(Cl)c(Cl)c1`, the IC50 was 25 µM on HSP60/HSP10; above 100 µM in data set [1]; 104 µM on E. coli GroEL/ES [2]; 30 µM in data set [3]; 29 µM in data set [4]; 43 µM on E. coli GroEL/ES [6]. For the same compound, the IC50 in [8] was above 63 µM; in data set [9], 25 µM; in data set [10] it was 33 µM. The CC50 at 48 h in data set [5] was 84 µM; in [11], above 100 µM. The compound also gave an inhibition at 200 µM in data set [7] of 37%.

For the compound `Cc1cccc(S(=O)(=O)Nc2ccc(-c3nc4ccccc4o3)cc2)c1`, the IC50 is above 100 µM at HSP60/HSP10; above 100 µM in [1]; 165 µM at E. coli GroEL/ES [2]; 28 µM in data set [3]; 37 µM in [4]; 92 µM on E. coli GroEL/ES [6]. Moreover, the IC50 in data set [8] is above 63 µM; in data set [9], 40 µM; in data set [10], 40 µM. For the same compound, the CC50 at 48 h in [5] is 81 µM; in [11], above 100 µM. Also, the inhibition at 200 µM in [7] came out at 13%.

With `O=S(=O)(Nc1ccc2oc(-c3ccccc3)nc2c1)c1ccc(Cl)c(Cl)c1`, the IC50 at HSP60/HSP10 was above 100 µM; in data set [1], above 100 µM; on E. coli GroEL/ES [2], 152 µM; in [3], 25 µM; in [4], 35 µM; on E. coli GroEL/ES [6] it was 79 µM. The results for the IC50 in [8], in data set [9] and in data set [10] were above 63 µM, 33 µM and 33 µM, respectively. The CC50 at 48 h in data set [5] stood at 55 µM; in data set [11], 71 µM. This compound had an inhibition at 200 µM in data set [7] of 22%.

In the case of `COc1ccc(Cl)cc1S(=O)(=O)Nc1ccc(-c2nc3ccccc3o2)cc1`, the IC50 was above 100 µM on HSP60/HSP10; above 100 µM in [1]; 83 µM on E. coli GroEL/ES [2]; 37 µM in data set [3]; 21 µM in data set [4]; 59 µM at E. coli GroEL/ES [6]. In addition, the IC50 was above 63 µM in [8], 29 µM in data set [9] and 28 µM in data set [10]. Further, the figures for the CC50 at 48 h in [5] and in data set [11] were 42 µM and 75 µM, respectively. 200 µM produced 0% inhibition in data set [7].

Take `CS(=O)(=O)Nc1ccc(-c2nc3ccccc3o2)cc1`: the IC50 at HSP60/HSP10 is above 100 µM; in data set [1], above 100 µM; on E. coli GroEL/ES [2], above 250 µM; in [3], above 100 µM; in [4] it was above 100 µM; on E. coli GroEL/ES [6], above 100 µM. Besides, the IC50 in data set [8] was above 63 µM; in data set [9], above 100 µM; in data set [10] it was above 100 µM. In addition, the CC50 at 48 h in [5] and in data set [11] was above 100 µM in each case. Besides, testing at 200 µM in data set [7] gave an inhibition of 23%.

In the case of `O=S(=O)(Nc1ccc2oc(-c3ccccc3)nc2c1)c1ccccc1Cl`, the IC50 was above 100 µM at HSP60/HSP10; above 100 µM in [1]; 103 µM at E. coli GroEL/ES [2]; 35 µM in data set [3]; 40 µM in data set [4]; 90 µM on E. coli GroEL/ES [6]. Besides, the concentration for half-maximal inhibition (IC50) in data set [8] is above 63 µM; in data set [9], 50 µM; in [10], 42 µM. The cytotoxic concentration (CC50) at 48 h in [5] is 43 µM; in [11], 73 µM. Also, the inhibition at 200 µM in [7] was found to be 13%.

Consider `O=S(=O)(Nc1ccc2oc(-c3ccccc3)nc2c1)c1cccc(O)c1`, for which the IC50 at HSP60/HSP10 is 76 µM; in data set [1], above 100 µM; at E. coli GroEL/ES [2], 103 µM; in [3] it was 72 µM; in [4] it was above 100 µM; on E. coli GroEL/ES [6] it was 58 µM. In addition, the IC50 is above 63 µM in data set [8], 98 µM in data set [9] and above 100 µM in data set [10]. In addition, the CC50 at 48 h in [5] was 79 µM; in data set [11] it was above 100 µM. In [7], this compound came in with an inhibition at 200 µM of 3%.
